Bioassay records (PubChem BioAssay)
Sampled rows, rich in hits. Any-hit rate of the full collection: about 3.9%.
TAAR1 agonist – agonists of human TAAR1; activation, % at 3 µM; CHO RD-HGA16 TAAR1, Fluo-8 calcium fluorescence; vehicle wells 0%, saturating PEA agonist 100%; AID 624467; 360,000 tested, 0.99% active;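 active = activation above the mean activation of all test compounds in the run plus 3 SD, cut at about 38% in these data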
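Assay system – CHO-derived RD-HGA16 cells with stable Gα16 and human TAAR1 · Compound dosing – one-point dosing at 3 µM (nominal) · Incubation – 17-24 h seeding, 75 min 37 °C dye, 30 min RT · Measured by – kinetic Fluo-8 calcium fluorescence · Control set – DMSO vehicle as 0%, PEA at EC100 as 100% · Repeats – single well for each compound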
ANO1 activ – activators or potentiators of mouse TMEM16A chloride channel; Q8BHY3; AID 623877; HEK293 TMEM16A/YFP-H148Q/I152L, iodide quench fluorescence; stronger effect = lower value; B-score at 10 µM; 340,000 tested, 0.3% active;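 active = fluorescence-ratio B-score plate-corrected deviation score at least 3 library SD below zero, with starting fluorescence score within 5 deviations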;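 also: channel opened by trigger with iodide after compound preincubation; score built on the fluorescence ratio of max minus min over baseline; more negative score means more quench and so TMEM16A activation or potentiation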
ANO1 block – blocks the mouse calcium-activated chloride channel TMEM16A. 310,000 tested, 1.2% active. HEK293 TMEM16A/YFP iodide influx fluorescence, ionomycin. normalized B-score (activity score, 25-100; higher = stronger inhibition) at 10 µM;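 active = ratio plate-corrected score three or more library SD toward inhibition, starting fluorescence score within five deviations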;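 also: score derived from kinetic fluorescence span divided by baseline fluorescence per well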
CRFBP-R2 agonist – CRF-BP/CRF-R2 complex agonism; HEK293 CRF-R2/CRF-BP, calcium dye fluorescence (FLIPR); percent of saturating CRF peptide response; activation, % at 13.2 µM; 350,000 tested, 0.46% active;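 active = activation of at least 50%, plus an integration ratio under a set limit after plate pattern correction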;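 also: plate controls were neutral control wells without compound for no effect and CRF at EC100 for full effect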
TAAR1 antagonist – human TAAR1 antagonism | 360,000 tested, 1.5% active | inhibition, % at 3 µM | Q96RJ0 | CHO RD-HGA16 TAAR1, Fluo-8 calcium fluorescence, antagonist;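 active = inhibition above a per-plate cutoff, the mean inhibition of test compounds on that plate plus 3 SD, cut at about 49% in these data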;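 also: 0% = DMSO plus EC80 beta-PEA response and 100% = DMSO alone without agonist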
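Assay system: CHO-derived RD-HGA16 cells stably expressing human TAAR1 plus Gα16. Timing: 140 s kinetic read after compound, 140 s after agonist. Technique: kinetic Fluo-8 calcium fluorescence measurement. Measure: % inhibition of agonist calcium response.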
CRFBP-R2 block – antagonists of CRF-binding protein/CRF-R2 receptor complex; HEK293 CRF-R2/CRF-BP, CRF-induced calcium fluorescence; 350,000 tested, 0.59% active; inhibition, % at 11.8 µM;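 active = inhibition of the ligand-induced calcium signal above about 50% at the single tested concentration, limit read from the data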
The depositor's hits bear a star; i = inactive; nt = no result given.

SMILES | TAAR1 agonist | ANO1 activ | ANO1 block | CRFBP-R2 agonist | TAAR1 antagonist | CRFBP-R2 block
Cc1cnc(C(=O)OCC(=O)Nc2ccccc2[N+](=O)[O-])cn1 | 4 | i | nt | 0 | -12 | 21
CC1=NOC(=O)/C1=C\c1ccc(-c2ccc(Br)cc2)o1 | 35 | i | nt | 69* | 67* | -27
COc1ccccc1NC(=O)/C(C#N)=C/c1cc([N+](=O)[O-])ccc1N1CCCC1 | 0 | i | i | 92* | 9 | -43
N#Cc1c(N2CCCC2)ccc(Br)c1Cl | 8 | i | i | -4 | -20 | 8
Cc1ccc(S(=O)(=O)Nc2cc3c(cc2C#N)OCO3)cc1C(N)=O | 1 | i | i | 2 | -11 | 14
CCOC(=O)c1cccc(NC(=O)COc2nsnc2N2CCOCC2)c1 | 13 | i | i | -3 | 50* | 8
Fc1ccc(CNn2cnnc2SCc2ccc(F)cc2)cc1 | 5 | i | i | 0 | -4 | -17
COc1cc(NC(=O)CCn2c(=S)oc3ccccc32)cc(OC)c1OC | 2 | i | i | -2 | -11 | 9
CCOC(=O)C1=C(C)Nc2nnnn2C1c1cccnc1 (stereo not given) | 1 | i | i | -1 | 14 | -9
CN(Cc1ccccc1)C(=O)CSc1nc2c(c(C(F)(F)F)n1)CCc1ccccc1-2 | 2 | i | 25* | 0 | 4 | -7
O=C(O)C(Cc1ccccc1)N1C(=O)/C(=C/c2cccc3ccccc23)SC1=S (stereo not given) | nt | nt | 100* | nt | nt | nt
O=C(NCc1ccccc1)C(c1ccc(F)cc1)N(C(=O)c1csnn1)c1ccccc1 (stereo not given) | 4 | i | i | -1 | -2 | -11
C[C@@H]1ON(C)[C@H]2C[C@H]3c4cc(-c5cccc(F)c5)ccc4CCN3C(=O)[C@@H]12 | 1 | nt | nt | 1 | -10 | -2
Cc1ccc(N2CCN(C(=S)Nc3ccccc3C)CC2)cc1 | 1 | i | i | 0 | -3 | 10
CCc1cccc2cc3c(N)c(C(=O)Nc4ccc(S(=O)(=O)N5CCCC5)cc4)sc3nc12 | 17 | i | i | 63* | 65* | -151
O=C(NCCc1c[nH]c2ccccc12)OCCCCOC(=O)NCCc1c[nH]c2ccccc12 | 16 | i | i | 0 | 80* | 2
COC(C(=O)Nc1ccc(F)cc1)c1ccccc1 (stereo not given) | 4 | i | i | 0 | 3 | 91*
O=C(CSc1nncn1-c1ccccc1)Nc1cc(Cl)cc(Cl)c1 | nt | i | 25* | -1 | nt | -2
CCOc1ccc(/C=N/NC(=O)C(OC)c2ccccc2)cc1 (stereo not given) | 2 | i | i | 0 | 15 | -22
Cc1ccccc1N1C(=O)c2cccc3c(N(C)CCO)ccc(c23)C1=O | 22 | i | i | 159* | 27 | -152
CC(NS(=O)(=O)c1ccccc1)C(=O)Nc1ccc2c(c1)OCCO2 (stereo not given) | 3 | i | i | -1 | -5 | 1
O=C(Nc1ccccn1)c1ccc(C(=O)c2ccccc2)cc1 | 6 | i | i | 1 | -1 | 55*
CCCC(=O)Nc1nc(-c2ccc3c(c2)CCN3S(C)(=O)=O)cs1 | 12 | i | i | -2 | 7 | 0
CCC1(CC)Cc2ccccc2C(N)=C1C#N | 1 | -53* | i | 1 | -12 | -8
CCCCCC[n+]1ccccc1/C=C/c1ccc(N(C)C)cc1 | 30 | nt | nt | nt | 70* | nt
SMILES | TAAR1 agonist | ANO1 activ | ANO1 block | CRFBP-R2 agonist | TAAR1 antagonist | CRFBP-R2 block
CC1Cc2nc(SCC(=O)NCC3CCCO3)n(-c3ccccc3)c(=O)c2S1 (stereo not given) | 0 | nt | nt | 1 | 3 | -8
CC(=O)N[C@H]1C[C@@H]1c1ccccc1 | 5 | i | i | -2 | 2 | 61*
CCCCCCCCCCCCCCCC[N+](C)(C)CCl | 1 | i | nt | 34 | 63* | 25
O=C(c1ccc([N+](=O)[O-])cc1)N(Cc1ccc(Cl)cc1)N1C(=O)CCCC1=O | 2 | i | i | 157* | 17 | -42
Cc1cc(C)cc(OCC(=O)N2N=C(c3cccnc3)CC2(O)C(F)(F)F)c1 (stereo not given) | 5 | i | i | 0 | 10 | -8
O=C(C(=O)N(Cc1ccccc1)Cc1ccccc1)c1c(-c2ccccc2)[nH]c2ccccc12 | 12 | nt | nt | 3 | 75* | 3
CCOc1ccc(NC(=O)CSc2nnc(-c3cc(C)[nH]n3)n2N)cc1 | 4 | i | i | 0 | -39 | -10
O=C(c1ccc2ccccc2c1)C1CCCN(C(=O)c2noc3c2CCCC3)C1 (stereo not given) | -3 | i | 25* | -2 | -43 | 4
COc1ccc(NC(=O)CC2Nc3cc(C)c(C)cc3NC2=O)c([N+](=O)[O-])c1 (stereo not given) | -1 | -5* | i | 1 | -5 | -12
Cc1ccccc1Cn1nc(C)c(NC(=O)C2c3ccccc3Oc3ccccc32)c1C | 39* | i | i | 0 | 6 | -13
O=C(CNc1cccc(S(=O)(=O)N2CCCCCC2)c1)Nc1cccc([N+](=O)[O-])c1 | 9 | i | nt | 0 | 56* | -3
CCn1cc(C(=O)N2CCN(c3ccc(C(C)=O)cc3)CC2)c2cc(OC)c(OC)cc2c1=O | -1 | i | i | 1 | -20 | -11
CC(C)(C)OC(=O)N1CCc2onc(-c3ccc(-n4cc(C5=CCCCC5)nn4)cc3)c2C1=O | -1 | nt | nt | nt | -20 | nt
On1c2c(c3c4nonc4ccc31)CCCC2 | nt | nt | 100* | nt | nt | nt
O=C(NNC(=O)c1nn(-c2ccc(F)cc2)ccc1=O)c1ccccc1Cl | 1 | i | i | -2 | 4 | -17
O=C1c2ccccc2NC(c2ccc(Br)s2)N1O (stereo not given) | -1 | i | i | -2 | -12 | -32
C[C@@H]1CN([C@H](C)CO)S(=O)(=O)c2ccc(Br)cc2O[C@@H]1CN(C)Cc1ccc(-c2ccccc2)cc1 | 1 | nt | nt | 1 | -28 | 15
